Converted amounts (≈) assume the structure as drawn. The source made the active and inactive calls. The calls are words filed in the database; no cut-off is given here.
Assays:
[1] = test system: Candida tropicalis; experiment: Downregulation of ERG11 mRNA expression in Candida tropicalis 5008 at 4 ug/ml measured after 24 hrs by qRT-PCR analysis; format: functional; conditions: dose 4.0 µg/ml
Outline: (§1)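 Exponential-phase C. tropicalis 5008 inoculated into 10 mL YPD with compound at several concentrations, DMSO as blank control. Incubated 35 °C for 24 h. Total RNA isolated on columns and reverse-transcribed. Real-time RT-PCR with ACT1 as internal control. Mean of 3 independent assays ± SD.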

[2] = test system: Cryptococcus neoformans; experiment: Inhibition of CYP51 in Cryptococcus neoformans H99 assessed as lanosterol level at 4 ug/ml by GC-MS analysis; set-up: scale not given: the % may be the effect or the level left; conditions: dose 4.0 µg/ml
[3] = test system: Candida tropicalis; experiment: Antifungal activity against fluconazole-resistant Candida tropicalis 5008 assessed as inhibition of cell proliferation at 8 ug/ml measured for 48 hrs by time growth curve assay; format: functional, organism-based; conditions: dose 8.0 µg/ml
Outline: (§2)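 Exponential-phase cells from YEPD resuspended in 3 mL fresh RPMI 1640 at 1 × 10⁵ cells/mL (C. tropicalis 5008) or 1 × 10⁶ cells/mL (C. neoformans H99). Compound at several concentrations; cultures shaken at 240 rpm, 30 °C. Growth read as OD₆₃₀ at 0, 6, 12, 24, 36 and 48 h. Done in triplicate.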

[4] = test system: Cryptococcus neoformans; experiment: Downregulation of CLR62 mRNA expression in Cryptococcus neoformans H99 at 2 ug/ml measured after 24 hrs by qRT-PCR analysis; format: functional; conditions: dose 2.0 µg/ml
Outline: (§3)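 Exponentially growing C. neoformans H99 inoculated into 50 mL YPD with compound and incubated 35 °C for 24 h. Cells ground in liquid nitrogen before total RNA isolation, then reverse transcription and real-time RT-qPCR. Means ± SD of three independent assays.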

[5] = test system: Candida tropicalis; experiment: Inhibition of CYP51 in Candida tropicalis 5008 assessed as unknown sterol level at 4 ug/ml by GC-MS analysis (reference value: 6.48%); set-up: scale not given: the % may be the effect or the level left; conditions: dose 4.0 µg/ml
[6] = test system: Candida albicans; experiment: microbe, parasite or virus in culture; format: functional; conditions: 0304103
[7] = test system: Cryptococcus neoformans; experiment: Downregulation of CAP64 gene expression in Cryptococcus neoformans H99 at 2 ug/ml measured after 24 hrs by qRT-PCR analysis; format: functional; conditions: dose 2.0 µg/ml; outline: as §3
[8] = test system: Candida tropicalis; experiment: microbe, parasite or virus in culture; format: functional; conditions: 5008, time 48 hrs
[9] = Inhibition of HDAC in Cryptococcus neoformans H99 using Boc-Lys(Ac)-AMC as substrate preincubated with protoplast for 12 hrs followed by incubation with substrate for 6 hrs by fluorimetric assay
[10] = test system: Cryptococcus neoformans; experiment: Downregulation of HOS1 mRNA expression in Cryptococcus neoformans H99 at 2 ug/ml measured after 24 hrs by qRT-PCR analysis; format: functional; conditions: dose 2.0 µg/ml; outline: as §3
[11] = test system: Cryptococcus neoformans; experiment: Inhibition of capsule formation in Cryptococcus neoformans H99 assessed as reduction in capsule size at 40 to 50 ug/ml incubated for 24 hrs by laser scanning confocal microscopic analysis; format: functional; conditions: dose 40-50 µg/ml
Outline: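 Exponential C. neoformans H99 resuspended in PBS at 1 × 10⁷ cells/mL. Cells cultured in DMEM with FBS and compound at 37 °C under 10% CO₂ for 24 h, with an untreated control. Stained with India ink and imaged by laser scanning confocal microscopy at 63×, 10 random fields. Whole-cell and cell-body diameters measured to derive capsule size.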

[12] = test system: Candida tropicalis; experiment: Antifungal activity against Candida tropicalis 5008 assessed as inhibition of fungal filamentation by measuring reduction in hyphae formation at 1 ug/ml incubated for 7 hrs by cell inverted imaging microscopic analysis; format: functional, organism-based; conditions: dose 1.0 µg/ml
Outline: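 C. tropicalis 5008 from exponential YEPD culture diluted in spider medium to 1 × 10⁵ CFU/mL. Compound added at several concentrations, with fluconazole as positive drug. Incubated 37 °C for 7 h, then morphology compared with the no-drug group by live-cell inverted microscopy.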

[13] = test system: Cryptococcus neoformans; experiment: Antifungal activity against Cryptococcus neoformans H99 infected in ICR mouse model assessed as reduction in fungal burden in brain at 20 mg/kg, po administered once a day for 5 days; format: functional, organism-based; conditions: time 5.0 day
Outline: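 Immunosuppression by intraperitoneal cyclophosphamide 24 h before infection. Infected on day 0 by intravenous 2 × 10⁵ CFU C. neoformans H99. Oral treatment once daily for 5 consecutive days, starting 24 h post infection; saline group as blank. Brains taken on day 6 and homogenized, dilutions plated on SDA at 35 °C for 48 h. Colonies counted for burden; groups compared by ANOVA.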

[14] = test system: Candida tropicalis; experiment: Antifungal activity against fluconazole-resistant Candida tropicalis 5008 assessed as inhibition of cell proliferation at 32 ug/ml measured for 48 hrs by time growth curve assay; format: functional, organism-based; conditions: dose 32.0 µg/ml; outline: as §2
[15] = test system: Candida tropicalis; experiment: Inhibition of CYP51 in Candida tropicalis 5008 assessed as obtusifoliol level at 4 ug/ml by GC-MS analysis; set-up: scale not given: the % may be the effect or the level left; conditions: dose 4.0 µg/ml
[16] = test system: Cryptococcus neoformans; experiment: Downregulation of CAP59 gene expression in Cryptococcus neoformans H99 at 2 ug/ml measured after 24 hrs by qRT-PCR analysis; format: functional; conditions: dose 2.0 µg/ml
Outline: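 Exponential-phase C. neoformans H99 inoculated into 50 mL YPD with compound. Incubated 35 °C for 24 h, then cultures ground in liquid nitrogen for RNA isolation. Transcript levels of capsule-associated genes quantified by RT-qPCR. Three independent experiments, mean ± SD, t-test.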

[17] = test system: Candida albicans; experiment: microbe, parasite or virus in culture; format: functional; conditions: 4108
[18] = test system: Candida tropicalis; experiment: Inhibition of CYP51 in Candida tropicalis 5008 assessed as ergosterol level at 4 ug/ml by GC-MS analysis (reference value: 84.91%); set-up: scale not given: the % may be the effect or the level left; conditions: dose 4.0 µg/ml
[19] = test system: Cryptococcus neoformans; experiment: Downregulation of HOS2 mRNA expression in Cryptococcus neoformans H99 at 2 ug/ml measured after 24 hrs by qRT-PCR analysis; format: functional; conditions: dose 2.0 µg/ml; outline: as §3
[20] = test system: Cryptococcus neoformans; experiment: Downregulation of RPD3 mRNA expression in Cryptococcus neoformans H99 at 2 ug/ml measured after 24 hrs by qRT-PCR analysis; format: functional; conditions: dose 2.0 µg/ml; outline: as §3
[21] = test system: Candida albicans; experiment: Antifungal activity against fluconazole-sensitive Candida albicans SC5314 assessed as inhibition of fungal growth; format: functional
[22] = test system: Cryptococcus neoformans; experiment: Inhibition of biofilm formation in Cryptococcus neoformans H99 at 64 ug/ml incubated for 24 hrs by XTT reduction assay; format: functional
Outline: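 C. tropicalis 5008 or C. neoformans H99 from exponential YEPD culture diluted in RPMI 1640 to 1 × 10⁶ CFU/mL. Adhesion at 37 °C for 1.5 h. Results given as percent inhibition versus untreated wells. Three independent experiments, mean ± SD, t-test.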

[23] = test system: Candida tropicalis; experiment: Downregulation of MDR1 mRNA expression in Candida tropicalis 5008 at 4 ug/ml measured after 24 hrs by qRT-PCR analysis; format: functional; conditions: dose 4.0 µg/ml; outline: as §1
[24] = test system: Cryptococcus neoformans; experiment: Inhibition of CYP51 in Cryptococcus neoformans H99 assessed as ergosterol level at 4 ug/ml by GC-MS analysis (reference value: 60.18%); set-up: scale not given: the % may be the effect or the level left; conditions: dose 4.0 µg/ml
[25] = test system: Candida tropicalis; experiment: Antifungal activity against Candida tropicalis 5008 infected in ICR mouse model assessed as reduction in fungal burden in kidney at 20 mg/kg, po administered once a day for 5 days; format: functional; conditions: time 5 day
Outline: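 ICR mice given cyclophosphamide 100 mg/kg ip 24 h before infection, then infected iv with 1 × 10⁵ CFU C. tropicalis 5008 on day 0. Treatment started 24 h post infection: oral dosing once daily for 5 consecutive days, with saline and fluconazole control groups. Mice euthanized day 6. Kidney homogenates plated on SDA at 35 °C for 48 h and colonies counted for fungal burden. ANOVA between groups.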

## O=C(CCCCCCCOc1ccc(CN2CCN(CC(O)(Cn3cncn3)c3ccc(F)cc3F)CC2)cc1)NO (stereo not given)
[1]
  inhibition: Active
[2]
  Activity: 9.59%
[3]
  Activity: Active
[4]
  inhibition: Active
[5]
  Activity: 1.31%
[6]
  MIC80: 8 µg/mL (≈ 13.6 µM)
[7]
  inhibition: inactive
[8]
  MIC80: 0.5 µg/mL (≈ 0.852 µM)
[9]
  IC50: 12.6 µM
[10]
  inhibition: Active
[11]
  inhibition: Active
[12]
  Activity: Active
[13]
  Activity: Active
[14]
  Activity: Active
[15]
  Activity: 16%
[16]
  inhibition: inactive
[17]
  MIC80: 8 µg/mL (≈ 13.6 µM)
[18]
  Activity: 1.51%
[19]
  inhibition: Active
[20]
  inhibition: Active
[21]
  MIC80: 8 µg/mL (≈ 13.6 µM)
[22]
  inhibition at 64 µg/mL: 70%
[23]
  inhibition: Active
[24]
  Activity: 19.1%
[25]
  log(activity): 0.7

From ChEMBL document CHEMBL4842325, “Lanosterol 14α-demethylase (CYP51)/histone deacetylase (HDAC) dual inhibitors for treatment of Candida tropicalis and Cryptococcus neoformans infections” (Eur J Med Chem, 2021)
